{"source": "ChEMBL document CHEMBL4364265", "about": "“Oridonin derivatives as potential anticancer drug candidates triggering apoptosis through mitochondrial pathway in the liver cancer cells” (Eur J Med Chem, 2019)", "key": {"HepG2 [1]": {"system": "HepG2", "assay": "Induction of apoptosis in human HepG2 cells assessed as upregulation of Bax protein expression level incubated for 24 hrs by Western blot analysis", "type": "functional, cell-based", "how_it_was_run": "(§1)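 Cells were treated 24 h in DMEM with 0, 0.25, 0.5, 1.0 or 1.25 µM compound. Adherent and floating cells were lysed in RIPA on ice and protein measured by BCA. Equal protein was run on 7.5–12.5% SDS-PAGE and transferred to PVDF. Membranes were blocked in 5% milk/PBST, incubated with primary antibody overnight at 4 °C, and detected by ECL.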"}, "HepG2 [2]": {"system": "HepG2", "assay": "Induction of apoptosis in human HepG2 cells assessed as change in p53 protein expression level at 0.25 to 1.25 uM incubated for 24 hrs by Western blot analysis", "type": "functional, cell-based", "how_it_was_run": "as §1"}, "HepG2 [3]": {"system": "HepG2", "assay": "Induction of apoptosis in human HepG2 cells assessed as early apoptotic cells at 1 uM incubated for 24 hrs by annexin V staining based cell counting method (reference value: 3.60%)", "type": "functional"}, "L02": {"system": "L02", "assay": "Cytotoxicity against human LO2 cells incubated for 72 hrs by CCK8 cells", "type": "cell-based", "details": "L02, 72 h", "how_it_was_run": "(§2)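 CCK-8 proliferation assay. 10,000 cells per well were preincubated 24 h at 37 °C with 5% CO2, then given compound dissolved in DMSO and incubated 72 h. CCK-8 was added for 4 h and absorbance read at 450 nm. IC50 was taken from dose-response curves as mean ± SEM of at least three independent experiments, with paclitaxel as positive control. HepG2 and L-O2 were grown in DMEM/10% FBS; A549 and RPMI-8226 in RPMI 1640/10% FBS.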"}, "HepG2 [4]": {"system": "HepG2", "assay": "Induction of apoptosis in human HepG2 cells assessed as late apoptotic cells at 0.25 uM incubated for 24 hrs by annexin V staining based cell counting method (reference value: 5.65%)", "type": "functional"}, "HepG2 [5]": {"system": "HepG2", "assay": "Induction of cell cycle arrest in human HepG2 cells assessed as accumulation at G1 phase at 1 uM incubated for 24 hrs by PI staining based flow cytometric analysis (reference value: 37.06%)", "type": "functional"}, "HepG2 [6]": {"system": "HepG2", "assay": "Induction of apoptosis in human HepG2 cells assessed as increase in cytochrome c protein expression level at 0.25 to 1.25 uM incubated for 24 hrs by Western blot analysis", "type": "functional, cell-based", "how_it_was_run": "as §1"}, "PLC-PRF-5 [7]": {"system": "PLC-PRF-5", "assay": "Induction of cell cycle arrest in human PLC/PRF/5 cells assessed as accumulation at G1 phase at 0.25 uM incubated for 24 hrs by PI staining based flow cytometric analysis (reference value: 34.78%)", "type": "functional"}, "HepG2 [8]": {"system": "HepG2", "assay": "Inhibition of colony formation in human HepG2 cells at 0.1 to 1 uM incubated for 10 days by crystal violet staining based microscopic method", "type": "functional, cell-based", "how_it_was_run": "(§3)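 Five hundred cells plated per 30 mm dish and left 12 h. Medium with compound was added (0, 0.1, 0.5, 1 µM) or DMSO as negative control, and cells grew 10 days. Colonies were fixed in methanol 15 min, stained with 0.1% crystal violet 15 min, photographed and counted. Colony size was checked by microscope. Relative colony number is mean ± SD of ≥3 independent experiments.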"}, "PLC-PRF-5 [9]": {"system": "PLC-PRF-5", "assay": "Antitumour activity against human PLC/PRF/5 cells xenografted in nude mouse assessed as tumour growth inhibition at 10 mg/kg, iv administrated once every 3 days for 4 weeks", "type": "functional, organism-based", "how_it_was_run": "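PLC/PRF/5 xenograft. 2 × 10^7 cells in 0.2 mL saline were injected s.c. into the right forelimb of nude mice. At about 120 mm3, mice were randomized into 3 groups of 6 and dosed i.v. at 10 mg/kg once every three days for 4 weeks. Vehicle was 10% N-methylpyrrolidone/12% Tween-80/78% saline. Volume (a×b²/2) and body weight were recorded daily, and tumors were excised and weighed at the end.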"}, "HepG2 [10]": {"system": "HepG2", "assay": "Induction of apoptosis in human HepG2 cells assessed as necrotic cells at 0.25 uM incubated for 24 hrs by annexin V staining based cell counting method (reference value: 3.40%)", "type": "functional"}, "HepG2 [11]": {"system": "HepG2", "assay": "Induction of ROS generation in human HepG2 cells by DCFH-DA staining-based flow cytometric analysis", "type": "functional, cell-based", "how_it_was_run": "(§4)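 Cells were treated with 0, 0.25, 0.5 or 1 µM compound, stained with 10 µM DCFH-DA for 20 min at 37 °C, washed three times, resuspended in PBS and read by flow cytometry. Data are mean ± SD of three independent experiments.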"}, "PLC-PRF-5 [12]": {"system": "PLC-PRF-5", "assay": "Induction of cell cycle arrest in human PLC/PRF/5 cells assessed as accumulation at G2 phase at 0.5 uM incubated for 24 hrs by PI staining based flow cytometric analysis (reference value: 18.05%)", "type": "functional"}, "PLC-PRF-5 [13]": {"system": "PLC-PRF-5", "assay": "Induction of apoptosis in human PLC/PRF/5 cells assessed as necrotic cells at 1 uM incubated for 24 hrs by annexin V staining based cell counting method (reference value: 0.59%)", "type": "functional"}, "PLC-PRF-5 [14]": {"system": "PLC-PRF-5", "assay": "Induction of apoptosis in human PLC/PRF/5 cells assessed as shrunken chromatin at 0.25 to 1 uM incubated for 24 hrs by Hoechst 33258 dye based fluorescence microscopic method", "type": "functional, cell-based", "how_it_was_run": "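About 2 × 10^4 cells per well were plated overnight and treated 24 h with 0, 0.25, 0.5 or 1 µM compound. Cells were fixed in 4% paraformaldehyde for 30 min at room temperature, stained with 20 µg/mL Hoechst 33258 for 20 min at 37 °C, and imaged by fluorescence microscopy.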"}, "HepG2 [15]": {"system": "HepG2", "assay": "Antiproliferative activity against human HepG2 cells incubated for 72 hrs by CCK8 cells", "type": "functional, cell-based", "details": "HepG2, 72 h", "how_it_was_run": "as §2"}, "PLC-PRF-5 [16]": {"system": "PLC-PRF-5", "assay": "Induction of apoptosis in human PLC/PRF/5 cells assessed as live cells at 1 uM incubated for 24 hrs by annexin V staining based cell counting method (reference value: 88.95%)", "type": "functional"}, "PLC-PRF-5 [17]": {"system": "PLC-PRF-5", "assay": "Induction of cell cycle arrest in human PLC/PRF/5 cells assessed as accumulation at G1 phase at 0.5 uM incubated for 24 hrs by PI staining based flow cytometric analysis (reference value: 34.78%)", "type": "functional"}, "PLC-PRF-5 [18]": {"system": "PLC-PRF-5", "assay": "Inhibition of colony formation in human PLC/PRF/5 cells assessed as decrease in colony size at 0.1 to 1 uM incubated for 10 days by crystal violet staining based microscopic method"}, "PLC-PRF-5 [19]": {"system": "PLC-PRF-5", "assay": "Inhibition of colony formation in human PLC/PRF/5 cells at 0.5 uM incubated for 10 days by crystal violet staining based microscopic method relative to control", "type": "functional", "details": "PLC-PRF-5, 240 h", "how_it_was_run": "as §3"}, "A549": {"system": "A549", "assay": "Antiproliferative activity against human A549 cells incubated for 72 hrs by CCK8 cells", "type": "functional, cell-based", "details": "A549, 72 h", "how_it_was_run": "as §2"}, "HepG2 [20]": {"system": "HepG2", "assay": "Induction of apoptosis in human HepG2 cells assessed as early apoptotic cells at 0.5 uM incubated for 24 hrs by annexin V staining based cell counting method (reference value: 3.60%)", "type": "functional"}, "HepG2 [21]": {"system": "HepG2", "assay": "Induction of cell cycle arrest in human HepG2 cells assessed as accumulation at G2 phase at 0.25 uM incubated for 24 hrs by PI staining based flow cytometric analysis (reference value: 25.55%)", "type": "functional"}, "PLC-PRF-5 [22]": {"system": "PLC-PRF-5", "assay": "Induction of ROS generation in human PLC/PRF/5 cells at 1 uM by DCFH-DA staining-based flow cytometric analysis relative to control", "type": "functional", "how_it_was_run": "as §4"}, "PLC-PRF-5 [23]": {"system": "PLC-PRF-5", "assay": "Induction of cell cycle arrest in human PLC/PRF/5 cells assessed as accumulation at S phase at 0.25 uM incubated for 24 hrs by PI staining based flow cytometric analysis (reference value: 42.03%)", "type": "functional"}, "PLC-PRF-5 [24]": {"system": "PLC-PRF-5", "assay": "Induction of apoptosis in human PLC/PRF/5 cells assessed as late apoptotic cells at 0.5 uM incubated for 24 hrs by annexin V staining based cell counting method (reference value: 4.81%)", "type": "functional"}}, "note": "The source made the active and inactive calls. No cut-off for these calls is given here.", "data": [{"compound": "C=C1C(=O)[C@]23[C@H](OC(=O)/C=C/c4ccc(OC)cc4)[C@H]1CC[C@H]2[C@@]12CO[C@]3(O)[C@@H](O)[C@@H]1C(C)(C)CC[C@@H]2O", "values": [{"measurement": "Activity", "setting": "HepG2 [1]", "result": "Dose-dependent effect"}, {"measurement": "Activity", "setting": "HepG2 [2]", "result": "inactive"}, {"measurement": "Activity", "setting": "HepG2 [3]", "result": 21.8, "unit": "%"}, {"measurement": "IC50", "setting": "L02", "result": 1470, "unit": "nM"}, {"measurement": "Activity", "setting": "HepG2 [4]", "result": 5.7, "unit": "%"}, {"measurement": "Activity", "setting": "HepG2 [5]", "result": 42.33, "unit": "%"}, {"measurement": "Activity", "setting": "HepG2 [6]", "result": "Active"}, {"measurement": "Activity", "setting": "PLC-PRF-5 [7]", "result": 37.17, "unit": "%"}, {"measurement": "inhibition", "setting": "HepG2 [8]", "result": "Active"}, {"measurement": "TGI", "setting": "PLC-PRF-5 [9]", "result": "Active"}, {"measurement": "Activity", "setting": "HepG2 [10]", "result": 7.05, "unit": "%"}, {"measurement": "Activity", "setting": "HepG2 [11]", "result": "Dose-dependent effect"}, {"measurement": "Activity", "setting": "PLC-PRF-5 [12]", "result": 13.58, "unit": "%"}, {"measurement": "Activity", "setting": "PLC-PRF-5 [13]", "result": 0.45, "unit": "%"}, {"measurement": "Activity", "setting": "PLC-PRF-5 [14]", "result": "Active"}, {"measurement": "IC50", "setting": "HepG2 [15]", "result": 1360, "unit": "nM"}, {"measurement": "Activity", "setting": "PLC-PRF-5 [16]", "result": 33.5, "unit": "%"}, {"measurement": "Activity", "setting": "PLC-PRF-5 [17]", "result": 43.49, "unit": "%"}, {"measurement": "inhibition", "setting": "PLC-PRF-5 [18]", "result": "Active"}, {"measurement": "inhibition at 0.5 µM", "setting": "PLC-PRF-5 [19]", "result": 100, "unit": "%"}, {"measurement": "IC50", "setting": "A549", "result": 12000, "unit": "nM"}, {"measurement": "Activity", "setting": "HepG2 [20]", "result": 8.95, "unit": "%"}, {"measurement": "Activity", "setting": "HepG2 [21]", "result": 24.78, "unit": "%"}, {"measurement": "fold change (FC)", "setting": "PLC-PRF-5 [22]", "result": 3}, {"measurement": "Activity", "setting": "PLC-PRF-5 [23]", "result": 46.59, "unit": "%"}, {"measurement": "Activity", "setting": "PLC-PRF-5 [24]", "result": 18.84, "unit": "%"}]}]}
